Assay results pooled from the literature.
Target: Serine/threonine-protein kinase Nek5 (NEK5, Homo sapiens, UniProt Q6P3R8)
Sequence (Q6P3R8 1-708, as in one of the studies): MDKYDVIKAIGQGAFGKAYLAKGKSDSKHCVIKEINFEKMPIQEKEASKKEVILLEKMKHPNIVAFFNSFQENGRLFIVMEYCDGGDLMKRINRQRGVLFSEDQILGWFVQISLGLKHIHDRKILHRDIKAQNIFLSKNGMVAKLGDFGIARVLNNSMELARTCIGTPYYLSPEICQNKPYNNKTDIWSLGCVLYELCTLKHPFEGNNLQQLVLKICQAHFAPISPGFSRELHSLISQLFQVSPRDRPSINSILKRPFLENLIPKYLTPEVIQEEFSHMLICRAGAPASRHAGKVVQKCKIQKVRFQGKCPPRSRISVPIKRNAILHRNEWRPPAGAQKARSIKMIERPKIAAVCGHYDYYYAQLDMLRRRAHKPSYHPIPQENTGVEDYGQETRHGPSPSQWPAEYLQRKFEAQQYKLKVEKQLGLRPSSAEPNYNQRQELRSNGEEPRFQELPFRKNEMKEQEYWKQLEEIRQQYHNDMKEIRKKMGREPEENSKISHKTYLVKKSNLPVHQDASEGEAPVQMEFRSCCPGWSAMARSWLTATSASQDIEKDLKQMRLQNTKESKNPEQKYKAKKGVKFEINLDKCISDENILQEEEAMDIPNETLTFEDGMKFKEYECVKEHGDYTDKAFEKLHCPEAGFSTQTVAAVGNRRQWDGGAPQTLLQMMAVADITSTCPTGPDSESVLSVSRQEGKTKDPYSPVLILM

C=CC(=O)N1CCC(C(=O)NCC(=O)N2CCN(c3nc(-c4cnc(N)nc4C(F)F)nc(N4CCOCC4)n3)CC2)CC1
remaining binding (binding, competition with immobilised ligand; 1 µM): 100%

O=C(NCCCN1CCOCC1)c1ccc(Nc2nccc(-c3cc4ccccc4s3)n2)cc1
remaining binding (binding, competition with immobilised ligand; 1 µM): 4.4%

N[C@@H]1CCN(c2nccc(-c3cnn4ncccc34)n2)C1
remaining binding (binding; 1 µM): 100%

C[C@H](c1ccc(F)cc1)N(Cc1cccc(C(=O)O)c1)C(=O)c1cnc2ccccc2c1
remaining binding (cell-free assay, competition with immobilised ligand; 1 µM): 100%

O=C(NCC1CCOCC1)c1n[nH]cc1NC(=O)c1c(F)cccc1F
remaining binding (binding, competition with immobilised ligand; 1 µM): 100%

Cn1nc(C(F)(F)F)cc1-c1cnc(N2CCc3cc(S(=O)(=O)Nc4c(F)cc(Cl)cc4F)cc(N4CCCC4=O)c32)nc1
remaining binding (cell-free assay, competition with immobilised ligand; 1 µM): 86%

CN(C)c1nccc(-c2cnn3ncccc23)n1
remaining binding (binding; 1 µM): 100%

CC(=O)N1CCC(c2ccc(C(=O)NC(=N)N)cc2C(F)(F)F)CC1
remaining binding (cell-free assay, competition with immobilised ligand; 1 µM): 100%

Cc1cnc(Nc2ccc(C(=O)N3CCC(N4CCCC4)CC3)cc2)nc1-c1cc2ccccc2s1
remaining binding (binding, competition with immobilised ligand; 1 µM): 0.1%

C[C@@H]1CCN(c2nccc(-c3cnn4ncccc34)n2)C1
remaining binding (binding; 1 µM): 100%

O=C(Nc1cccnn1)N1CCC(=Cc2cccc(Oc3ccc(C(F)(F)F)cn3)c2)CC1
remaining binding (cell-free assay, competition with immobilised ligand; 1 µM): 97%

CCN1CCN(Cc2ccc(C(=O)Nc3ccc(C)c(Oc4ccc5c(c4)CC(=O)N5)c3)cc2C(F)(F)F)CC1
remaining binding (binding, competition with immobilised ligand; 1 µM): 100%

CNC(=O)[C@@H]1CC[C@@H](n2c(-c3ccc4cnccc4c3)nc3ccc(C(=O)NCc4cccc(C(N)=O)c4)cc32)C1
remaining binding (binding, competition with immobilised ligand; 1 µM): 100%

F[C@@H]1CCN(c2nccc(-c3cnn4ncccc34)n2)C1
remaining binding (binding; 1 µM): 100%

C[C@@H](c1ccc(-n2cnc3c(N)ncnc32)cc1)N1CCc2nn(C)c(Cc3ccccc3)c2C1=O
remaining binding (binding, competition with immobilised ligand; 0.1 µM): 92%

CC1CCCN1c1nccc(-c2cnn3ncccc23)n1 (stereo not drawn)
remaining binding (binding; 1 µM): 100%

O=C(c1ccc(Nc2nccc(-c3cc4ccccc4s3)n2)cc1)N1CCC(N2CCCC2)CC1
remaining binding (binding, competition with immobilised ligand; 1 µM): 15%

COc1ccc2c(O[C@@H]3C[C@H]4C(=O)N[C@]5(C(=O)O)CC5/C=C\CCCCC[C@H](NC(=O)OC5CCCC5)C(=O)N4C3)cc(-c3csc(NC(=O)C(C)C)n3)nc2c1C (stereo partly drawn)
remaining binding (cell-free assay, competition with immobilised ligand; 1 µM): 98%

COc1cnc(Nc2cccc(S(N)(=O)=O)c2)nc1N1CCN(c2ccccc2)C(=O)C1
remaining binding (binding, competition with immobilised ligand; 1 µM): 88%

Cc1cc(NC(=O)c2cccc(S(F)(F)(F)(F)F)c2)cc(-n2ccn3nc(-c4cccnc4)cc23)c1
remaining binding (cell-free assay, competition with immobilised ligand; 1 µM): 86.8%

c1cnn2ncc(-c3ccnc(N4CCC45COC5)n3)c2c1
remaining binding (binding; 1 µM): 97%
